The record followed here is ChEMBL document CHEMBL4732114, “Design and structural optimization of novel 2H-benzo[h]chromene derivatives that target AcrB and reverse bacterial multidrug resistance” (Eur J Med Chem, 2021).

Structures are written as SMILES. In brackets after ≈: the same amount, converted by molar mass. Activity calls are given as the source filed them. No cut-off for these calls is given here.

In data set [1] the target is T1, Multidrug efflux pump subunit AcrB (Escherichia coli (strain K12)) (UniProt P31224).
T1 sequence (whole entry): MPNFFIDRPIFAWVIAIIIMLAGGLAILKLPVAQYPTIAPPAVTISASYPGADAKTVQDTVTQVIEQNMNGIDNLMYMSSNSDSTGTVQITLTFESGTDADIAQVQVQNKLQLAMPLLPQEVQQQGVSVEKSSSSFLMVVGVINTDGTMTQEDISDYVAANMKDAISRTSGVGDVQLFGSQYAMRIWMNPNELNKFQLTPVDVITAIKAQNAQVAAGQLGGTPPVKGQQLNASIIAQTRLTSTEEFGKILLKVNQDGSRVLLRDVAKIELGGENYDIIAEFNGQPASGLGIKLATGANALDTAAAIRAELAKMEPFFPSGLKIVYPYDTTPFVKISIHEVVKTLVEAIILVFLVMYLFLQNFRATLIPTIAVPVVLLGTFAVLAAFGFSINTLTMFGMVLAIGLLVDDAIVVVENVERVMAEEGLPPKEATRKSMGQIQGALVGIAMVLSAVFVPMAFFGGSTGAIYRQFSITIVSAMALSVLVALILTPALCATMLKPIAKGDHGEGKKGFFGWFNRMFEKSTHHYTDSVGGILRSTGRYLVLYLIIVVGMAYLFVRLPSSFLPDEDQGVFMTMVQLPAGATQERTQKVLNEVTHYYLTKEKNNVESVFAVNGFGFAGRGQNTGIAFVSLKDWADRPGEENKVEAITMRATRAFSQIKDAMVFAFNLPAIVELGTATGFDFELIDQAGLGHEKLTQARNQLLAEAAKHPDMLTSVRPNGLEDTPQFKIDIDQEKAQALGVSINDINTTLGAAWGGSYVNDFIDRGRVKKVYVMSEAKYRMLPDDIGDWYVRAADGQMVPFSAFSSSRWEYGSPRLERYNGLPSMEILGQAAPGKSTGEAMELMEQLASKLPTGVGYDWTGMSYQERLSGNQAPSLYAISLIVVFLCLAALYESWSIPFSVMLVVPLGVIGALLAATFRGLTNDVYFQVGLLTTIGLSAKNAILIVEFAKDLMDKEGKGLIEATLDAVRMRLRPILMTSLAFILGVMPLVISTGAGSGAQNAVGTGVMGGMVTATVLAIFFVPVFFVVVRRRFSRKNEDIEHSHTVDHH
Kind of data set: Inhibition of AcrB in multidrug-resistant Escherichia coli BW25113 assessed as potentiation of erythromycin-induced antibacterial activity by measuring erythromycin MIC at 128 ug/ml by checkerboard titration method (reference value: 64 ug/ml). The following applies: dose 128.0 µg/ml.

Data set [2] deals with T1, Multidrug efflux pump subunit AcrB (Escherichia coli (strain K12)). Description: Inhibition of AcrB in multidrug-resistant Escherichia coli BW25113 assessed as potentiation of levofloxacin-induced antibacterial activity by measuring levofloxacin MIC at 16 ug/ml by checkerboard titration method (reference value: 0.06 ug/ml). The following applies: dose 16.0 µg/ml.
For data set [3] the target is unchanged. Kind of data set: Inhibition of AcrB in multidrug-resistant Escherichia coli BW25113 assessed as potentiation of erythromycin-induced antibacterial activity by measuring erythromycin MIC at 64 ug/ml by checkerboard titration method (reference value: 64 ug/ml). Conditions: dose 64.0 µg/ml.
Data set [4] is described as follows: Toxicity in multidrug-resistant Escherichia coli BW25113 assessed as growth inhibition by two-fold broth dilution method. A general note: Dilution methods test growth across graded concentrations, often in twofold steps.
Data set [5] deals with T1, Multidrug efflux pump subunit AcrB (Escherichia coli (strain K12)). Kind of data set: Inhibition of AcrB in multidrug-resistant Escherichia coli BW25113 assessed as potentiation of levofloxacin-induced antibacterial activity by measuring levofloxacin MIC at 64 ug/ml by checkerboard titration method (reference value: 0.06 ug/ml). The following applies: dose 64.0 µg/ml.

The test system of data set [6] is Cell membrane. Description: Induction of inner membrane permeabilization in wild type Escherichia coli BW25113 assessed as perturbation of proton motive force at 32 ug/ml measured after 10 mins in presence of CCCP and glucose by Di0C2(3) probe based fluorescence assay. Conditions: escherichia coli bw25113, 10 min, dose 32 µg/ml. The method in brief: (§1)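 Cell suspensions were left untreated or exposed to 8-128 µg/mL compound for 10 min. DiOC₂(3) was then added and fluorescence followed to a plateau. Cells were re-energized with 0.5% glucose, and the rise in fluorescence was read as membrane-potential build-up. CCCP was added last to dissipate the potential.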

The target of data set [7] is T1, Multidrug efflux pump subunit AcrB (Escherichia coli (strain K12)). Conditions: Escherichia coli BW25113; dose 64.0 µg/ml.
Data set [8] has the same target. Kind of data set: Inhibition of AcrB in multidrug-resistant Escherichia coli BW25113 assessed as potentiation of chloramphenicol-induced antibacterial activity by measuring chloramphenicol MIC at 64 ug/ml by checkerboard titration method (reference value: 8 ug/ml). Conditions: dose 64.0 µg/ml.
Data set [9] has the same target. Conditions: Escherichia coli BW25113; dose 8.0 µg/ml.
Data set [10] can be described thus: Toxicity in multidrug-resistant Escherichia coli BW25113 harboring AcrB deletion mutant assessed as growth inhibition by two-fold broth dilution method.
Data set [11] concerns the target T1, Multidrug efflux pump subunit AcrB (Escherichia coli (strain K12)). The following applies: Escherichia coli BW25113; dose 128.0 µg/ml.
Data set [12] shares this target. Kind of data set: Inhibition of AcrB in multidrug-resistant Escherichia coli BW25113 assessed as potentiation of tetraphenylphosphonium-induced antibacterial activity by measuring tetraphenylphosphonium MIC at 16 ug/ml by checkerboard titration method (reference value: 1024 ug/ml). The following applies: dose 16.0 µg/ml.
Data set [13] shares this target. Description: Inhibition of AcrB in Escherichia coli BW25113 assessed as reduction in glucose-induced nile red efflux at 100 to 200 uM preincubated for 15 mins followed by nile red addition and incubated for 3 hrs in shaker in presence of CCCP by fluorimetric analysis. Conditions: dose 100-200 µM, time 3.25 hrs. The method, boiled down: (§2)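 Wild-type and AcrB-deleted cells were preloaded with Nile Red, with or without compound. Fluorescence was recorded, and efflux was triggered at 100 s with 0.2% glucose. Traces were compared with the deletion-strain level. Triplicate experiments used different cell batches.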

Data set [14] shares this target. Kind of data set: Inhibition of AcrB in multidrug-resistant Escherichia coli BW25113 assessed as potentiation of erythromycin-induced antibacterial activity by measuring erythromycin MIC at 16 ug/ml by checkerboard titration method (reference value: 64 ug/ml). Conditions: dose 16.0 µg/ml.
Data set [15] shares this target. Kind of data set: Inhibition of AcrB in multidrug-resistant Escherichia coli BW25113 assessed as potentiation of chloramphenicol-induced antibacterial activity by measuring chloramphenicol MIC at 16 ug/ml by checkerboard titration method (reference value: 8 ug/ml). The following applies: dose 16.0 µg/ml.
Data set [16] deals with Cell membrane. Kind of data set: Induction of inner membrane permeabilization in wild type Escherichia coli BW25113 assessed as perturbation of proton motive force at 8 ug/ml measured after 10 mins in presence of CCCP and glucose by Di0C2(3) probe based fluorescence assay. The following applies: escherichia coli bw25113, 10 min, dose 8 µg/ml. The method, boiled down:
as §1

Data set [17] has as its target T1, Multidrug efflux pump subunit AcrB (Escherichia coli (strain K12)). Kind of data set: Inhibition of AcrB in Escherichia coli BW25113 assessed as reduction in glucose-induced nile red efflux at 100 uM preincubated for 15 mins followed by nile red addition and incubated for 3 hrs in shaker in presence of CCCP by fluorimetric analysis. The following applies: time 3.25 hrs. The method in brief:
as §2

For the compound `CC1(C)CC(=O)c2ccc(OCCNC3CCCC3)cc2O1`, the MIC was 64 µg/mL in data set [1]; 0.06 µg/mL in data set [2]; 64 µg/mL in data set [3]; more than 512 µg/mL in data set [4]; 0.03 µg/mL in data set [5]; 16 µg/mL (≈ 52.7 µM) in data set [7]. Further, the MIC in [8] is 8 µg/mL; in data set [9], 16 µg/mL (≈ 52.7 µM); in data set [10] it was more than 128 µg/mL; in data set [11], 16 µg/mL (≈ 52.7 µM); in data set [12] it was 512 µg/mL; in data set [14] it was 64 µg/mL. Besides, the MIC in data set [15] came out at 8 µg/mL. The Activity result in [6] is “Not Active”. Besides, the inhibition entry in data set [13] was “Active”.

In the case of `CC1(C)CC(=O)c2ccc(OCC(=O)Nc3ccc(C#N)c(C(F)(F)F)c3)cc2O1`, the MIC in data set [2] was 0.06 µg/mL; in data set [3], 64 µg/mL; in data set [4], more than 512 µg/mL; in data set [5], 0.06 µg/mL; in data set [7], 16 µg/mL (≈ 38.2 µM); in data set [8] it was 4 µg/mL. For the same compound, the MIC is 16 µg/mL (≈ 38.2 µM) in data set [9]; more than 128 µg/mL in data set [10]; 16 µg/mL (≈ 38.2 µM) in [11]; 1020 µg/mL in [12]; 64 µg/mL in data set [14]; 8 µg/mL in data set [15]. For the same compound, the Activity result in data set [6] was “Not Active”. Further, the inhibition entry in data set [13] was “Active”.

With `CC(C)NCCOc1ccc2c(c1)OC(C)(C)CC2=O`, the Activity result in data set [16] was “Not Active”. The MIC in data set [1] is 64 µg/mL; in [2], 0.03 µg/mL; in [3] it was 64 µg/mL; in [4], more than 512 µg/mL; in data set [5], 0.03 µg/mL; in data set [7], 16 µg/mL (≈ 57.7 µM). Moreover, the MIC is 8 µg/mL in data set [8]; 16 µg/mL (≈ 57.7 µM) in data set [9]; more than 128 µg/mL in [10]; 16 µg/mL (≈ 57.7 µM) in data set [11]; 1020 µg/mL in data set [12]; 64 µg/mL in data set [14]. Also, the MIC in data set [15] came out at 8 µg/mL. Further, the inhibition result in data set [17] is “Active”.

On to `COc1cccc(COc2cccc3c4c(c(-c5nnco5)cc23)CCC(C)(C)O4)c1`, for which the MIC in data set [1] is 32 µg/mL; in data set [2], 0.06 µg/mL; in [3] it was 64 µg/mL; in [4], more than 512 µg/mL; in [5] it was 0.06 µg/mL; in data set [7] it was 16 µg/mL (≈ 38.4 µM). The MIC in [8] was 8 µg/mL; in data set [9], 16 µg/mL (≈ 38.4 µM); in [10] it was more than 128 µg/mL; in data set [11] it was 16 µg/mL (≈ 38.4 µM); in data set [12], 1020 µg/mL; in [14], 64 µg/mL. In data set [15], the MIC is 8 µg/mL. Moreover, the inhibition result in data set [13] is “Active”.

In the case of `CNC(=O)c1ccc(COc2cccc3c4c(c(Cn5cnnn5)cc23)CCC(C)(C)O4)cc1`, the MIC was 32 µg/mL in data set [1]; 0.06 µg/mL in data set [2]; 64 µg/mL in data set [3]; more than 512 µg/mL in data set [4]; 0.06 µg/mL in data set [5]; 16 µg/mL (≈ 35 µM) in data set [7]. For the same compound, the MIC was 4 µg/mL in [8]; 16 µg/mL (≈ 35 µM) in data set [9]; more than 128 µg/mL in data set [10]; 16 µg/mL (≈ 35 µM) in [11]; 1020 µg/mL in [12]; 64 µg/mL in data set [14]. In addition, in data set [15], the MIC stood at 8 µg/mL. Further, the inhibition entry in [13] was “Active”.
